Screening results: PubChem, Broad Institute
Sampled rows, rich in hits. Any-hit rate of the full collection: about 1.3%.
PAX8 reporter: PAX8 transcriptional activity inhibition; RMG-I TPO-luciferase reporter, SteadyGlo, 24 h; 1.2% of 360,000 active; inhibition, % at 12.6 µM;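 active = mean replicate inhibition at least 60% with every replicate also reaching 60%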;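 note: luciferase light reporting Pax8 driven TPO promoter activity; plate controls were median of neutral control wells for no effect and mitoxantrone controls for full effect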
RAD52 inh: RAD52 (human) annealing inhibition. recombinant RAD52 DNA annealing, FRET fluorescence. inhibition, % at 18.7 µM. 0.46% of 360,000 active;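 active = every replicate showing at least 50% inhibition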
Target sequence (P43351 whole entry, looked up): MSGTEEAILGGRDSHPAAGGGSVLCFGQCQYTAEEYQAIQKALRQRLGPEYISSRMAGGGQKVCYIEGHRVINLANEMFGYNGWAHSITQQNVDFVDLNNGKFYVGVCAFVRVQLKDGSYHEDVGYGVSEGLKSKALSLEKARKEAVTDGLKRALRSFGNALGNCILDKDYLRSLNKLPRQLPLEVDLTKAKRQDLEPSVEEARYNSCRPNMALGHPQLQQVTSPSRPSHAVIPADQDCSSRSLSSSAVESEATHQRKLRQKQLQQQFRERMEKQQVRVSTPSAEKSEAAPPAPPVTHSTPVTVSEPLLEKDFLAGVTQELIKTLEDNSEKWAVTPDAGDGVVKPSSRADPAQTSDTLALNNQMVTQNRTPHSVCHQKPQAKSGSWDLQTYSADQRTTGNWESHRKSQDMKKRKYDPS
RAD54 inh: RAD54 (human) branch migration inhibition | RAD54 Holliday junction branch migration, FAM/BHQ fluorescence | inhibition, % at 10.4 µM | 0.14% of 360,000 active | AID 602329;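 active = mean normalized replicate activity at least 40 and at least half of replicates scoring 40 or more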;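 note: 0% = median of neutral control wells and 100% = median of positive control wells; inhibitors cause a drop in the FAM fluorescence signal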
FN deposition inh: fibronectin deposition inhibition; inhibition, % at 12.6 µM; AH1F fibroblasts, Alexa488-fibronectin deposition fluorescence, overnight; 0.086% of 350,000 active; AID 743247;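 active = mean inhibition across replicates of 30% or more, regardless of how many single replicates reach that level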;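 note: positive control wells lacked labelled fibronectin entirely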
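Material: AH1F fibroblasts assembling fluorescent fibronectin matrix; amount: 10000 AH1F cells/well; medium: DMEM, 2% serum; reagent: Alexa488-fibronectin, 24 nM final in well; dosing: single compound dose, delivered by pin transfer; incubation: 1 h adhesion, overnight exposure; detection: fluorescence after three HBSS washes, excitation 485 nm, emission 525 nm; measure: fibronectin deposition inhibition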
The depositor's hits bear a star; · = no result shown.

SMILES	PAX8 reporter	RAD52 inh	RAD54 inh	FN deposition inh
CCN(CC)C(=O)Cn1cc(C(=O)C(=O)NCc2ccco2)c2ccccc21	12.7	-148.9	·	-3.1
CN(C)CC#Cc1ccc([C@@H]2[C@@H](CO)N3CCCCN(CC4CCOCC4)C[C@H]23)cc1	4.6	42.3	-18.4	·
Cc1ccccc1S(=O)(=O)N1CC(=O)N2[C@H](CO)[C@H](c3ccc(C#CCC4CCCC4)cc3)[C@@H]2C1	-19.3	-20.9	·	·
COc1ccc(NC(=O)Nc2ccc3c(c2)C(=O)N([C@@H](C)CO)C[C@@H](C)[C@@H](CN(C)Cc2ccc(C(F)(F)F)cc2)O3)cc1	104.8*	7.6	-0.5	·
COc1ccccc1-c1ccc2c(c1)[C@@H]1[C@@H](CCN1S(=O)(=O)c1ccccc1F)[C@H](CO)N2	80.9*	37.2	7.9	19.9
COCC#Cc1ccc([C@H]2[C@H](CO)N3CCCCN(C(=O)CN(C)C)C[C@@H]23)cc1	9.2	11.4	-5.7	·
COc1cccc(NC(=O)Nc2ccc3c(c2)C(=O)N(C)C[C@@H](OC)[C@@H](C)CN(C)[C@H](C)CO3)c1	-3.6	95.0*	13.6	7.7
CCOc1ccccc1NC(=O)c1c(NC(=O)CCC(=O)O)sc2c1CCCCC2	6.7	-71.8	·	32.6*
COc1ccc(-c2ccc3c(c2)[C@H]2[C@H](CCN2C(=O)NC2CCCCC2)[C@H](CO)N3C)cc1	13.9	0.7	15.9	-0.4
CN(C)CCN(C(=O)c1ccc(S(=O)(=O)N(C)C)cc1)c1nc2cc3c(cc2s1)OCCO3	-48.4	-5.3	22.6	1.9
Cc1ccccc1-c1ccc(C2[C@@H]3CN(C(=O)C4CCOCC4)C[C@H]2N3)cc1 (some centres undefined)	6.4	0.1	·	-8.1
CC(NNC(=S)N1CCN(c2ccccn2)CC1)c1nccc2ccccc12 (centres undefined)	71.8*	-32.5	·	3.0
C[C@H](CO)N1C[C@H](C)[C@@H](CN(C)Cc2ccc(Oc3ccccc3)cc2)OCc2ccccc2-c2c(n(C)c3ccccc23)C1=O	88.8*	28.9	·	13.5
Cc1ccnc2ccc(SC(F)(F)F)cc12	86.7*	-7.8	8.9	·
COc1ccc(S(=O)(=O)NC[C@H]2CC[C@H]3[C@H](CN3Cc3cc(F)ccc3F)O2)cc1	·	66.0*	·	·
N#C/C(=C\c1cccs1)C(=O)c1ccccc1Cl	64.4*	-17.7	·	-0.3
C[C@@H]1CCCCO[C@H](CN(C)Cc2ccc(C(F)(F)F)cc2)[C@H](C)CN([C@@H](C)CO)C(=O)c2cc(NC(=O)Nc3ccc4c(c3)OCO4)ccc2O1	83.9*	-0.9	0.8	·
COc1ccc(CN(C)C[C@H]2OCCCC[C@H](C)Oc3ccc(NC(=O)Nc4ccc(C(F)(F)F)cc4)cc3C(=O)N([C@@H](C)CO)C[C@H]2C)cc1	106.0*	38.2	1.2	·
COc1cc2cc(c1Cl)N(C)C(=O)CC(OC(=O)C(C)N(C)C(C)=O)C1(C)OC1C(C)C1CC(O)(NC(=O)O1)C(OC)C=CC=C(C)C2 (centres undefined)	74.2*	-7.5	·	17.4
C[C@H]1CCCCO[C@@H](CN(C)C(=O)CCCN(C)C)[C@@H](C)CN([C@@H](C)CO)C(=O)c2cc(NS(=O)(=O)c3ccc(Cl)cc3)ccc2O1	1.8	53.5*	14.8	-13.2
Cc1ccc(N2CCN(C(=O)c3nn(C)c4c3CS(=O)(=O)c3ccccc3-4)CC2C)cc1 (centres undefined)	29.7	-9.6	·	6.7
CO[C@H]1CN(C)C(=O)c2cc(NC(=O)C3CCOCC3)ccc2OC[C@H](C)N(C(=O)c2ccccc2)C[C@@H]1C	·	·	·	-16.8
CN(C)CC#Cc1ccc([C@H]2[C@H]3CN(C(=O)CN(C)C)CCCCN3[C@H]2CO)cc1	8.2	57.2*	-17.6	·
O=C(CCn1nnc2ccccc21)Nc1nnc(COc2ccc(F)cc2)s1	·	·	5.7	-17.1
O=S(=O)(c1ccc(F)cc1)N1CCCCN2[C@@H](CO)[C@@H](c3ccc(-c4ccccc4F)cc3)[C@@H]2C1	5.0	60.1*	2.2	·
SMILES	PAX8 reporter	RAD52 inh	RAD54 inh	FN deposition inh
C[C@H](NC(=O)c1ccco1)C(=O)Nc1nc(-c2ccccn2)cs1	-1.1	-17.3	·	-4.1
CCOC(=O)c1cc([N+](=O)[O-])cc([N+](=O)[O-])c1Sc1ncnc2nc[nH]c12	25.3	-10.6	·	1.5
Cc1ccc(S(=O)(=O)Nc2ccc3c(c2)C(=O)N([C@H](C)CO)C[C@H](C)[C@@H](CN(C)S(=O)(=O)c2cccs2)OCCCC[C@H](C)O3)cc1	77.2*	6.0	-0.4	7.8
C[C@H](CO)N1C[C@H](C)[C@H](CN(C)S(=O)(=O)c2ccc(Cl)cc2)OCCCC[C@H](C)Oc2ccc(NC(=O)Nc3ccc(C(F)(F)F)cc3)cc2C1=O	77.9*	·	1.8	-4.4
O=C(/C=C/c1ccccc1)NNc1ccc(Cl)cc1	6.3	-8.5	·	·
NC(=S)N/N=C\c1c2ccccc2cc2ccccc12	9.3	·	11.7	-2.2
CC1(C)CC(N2CCCCC2)=CC(=[N+]2CCCCC2)C1	75.0*	-0.9	2.9	4.1
CCN1CCN(Cc2ccc(NC(=O)c3ccc(C)c(/C=C/c4cnc(Nc5cc(N6CCNCC6)nc(C)n5)cn4)c3)cc2C(F)(F)F)CC1	·	·	104.9*	·
CCCCCCN(C(=O)CCCCCN1C(=O)NC(c2ccc(-c3ccccc3)cc2)C(C(=O)OCc2ccccc2)=C1C)C(C)C(=O)NCCCC (centres undefined)	74.9*	-17.7	·	-12.0
O=[N+]([O-])c1cc(C(F)(F)F)cc([N+](=O)[O-])c1NN=C1CCCCC1	-3.2	·	6.0	-1.7
CNc1ncnc(Sc2nc(N)nc3nc[nH]c23)c1[N+](=O)[O-]	95.0*	4.7	·	9.9
O=C(O)CN1C(=O)C=CC1=O	-6.4	-11.8	-16.6	7.7
COc1cc(Nc2c3c(nc4ccccc24)CCC3)cc(OC)c1OC	-15.0	7.7	10.9	8.6
COc1ccccc1-c1ccc2c(c1)[C@H]1[C@H](CCN1S(=O)(=O)c1ccccc1F)[C@H](CO)N2	81.1*	33.8	3.5	-2.1
O=C(Nc1ccc(Cl)cc1)N1CCSCC1	·	·	2.8	·
O=C(c1ccccc1F)N1C[C@@H]2O[C@H](CNS(=O)(=O)c3ccccc3)CC[C@@H]21	·	59.3*	·	·
